Measurements: PMC5696082 (Analytical biochemistry, 2017)

Columns and labels:
[1] = molecular target: T1, FAAH (Homo sapiens, UniProt O00519); assay: Specific activity of FAAH towards substrates; assay type: biochemical
T1 sequence (O00519 1-579): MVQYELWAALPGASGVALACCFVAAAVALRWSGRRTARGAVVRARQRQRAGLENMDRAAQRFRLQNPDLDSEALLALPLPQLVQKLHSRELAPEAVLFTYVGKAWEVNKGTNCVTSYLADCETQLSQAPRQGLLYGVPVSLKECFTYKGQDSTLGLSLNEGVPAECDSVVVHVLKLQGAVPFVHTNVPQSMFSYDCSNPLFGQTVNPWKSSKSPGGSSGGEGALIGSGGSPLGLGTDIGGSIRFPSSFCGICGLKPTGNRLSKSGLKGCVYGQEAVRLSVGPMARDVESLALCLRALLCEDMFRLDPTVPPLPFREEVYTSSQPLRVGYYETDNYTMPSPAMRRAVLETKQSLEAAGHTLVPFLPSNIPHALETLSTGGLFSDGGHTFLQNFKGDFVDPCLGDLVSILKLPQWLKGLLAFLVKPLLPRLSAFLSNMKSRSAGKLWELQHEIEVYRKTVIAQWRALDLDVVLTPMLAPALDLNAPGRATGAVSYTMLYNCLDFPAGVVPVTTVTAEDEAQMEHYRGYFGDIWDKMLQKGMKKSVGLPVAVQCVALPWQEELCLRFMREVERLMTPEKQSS
Method in brief: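 Enzymes expressed in baculovirus-infected High Five cells: hCE1 CHAPS-solubilised from the 100,000 g pellet, then DEAE-purified; hCE2/hCE3 crude soluble fraction; FAAH crude insoluble fraction. Substrate added to 50 µM final in 100 mM sodium phosphate pH 8.0, 0.1 mg/mL BSA, 1% DMSO. Fluorescence read every 30 s for ≥10 min at 37°C. Rates corrected for estimated purity: hCE1 25%, hCE2 4%, hCE3 3.5% (3% in footnotes), FAAH 6.9%. Triplicates.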

[2] = system: Liver S9; assay: Substrate hydrolysis by pooled tissue S9, liver; assay type: biochemical, human
Method in brief: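 Commercial pooled human tissue S9 fraction added to substrate at 50 µM final in 100 mM sodium phosphate, pH 8.0, 0.1 mg/mL BSA. Fluorescence monitored every 30 s for at least 10 min at 37°C. Specific activity given as the mean of triplicates in one experiment, or mean ± standard deviation of 3 independent experiments run in triplicate.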

CCCCC(C)CCC(=O)Nc1ccc(OC)nc1C (centres unmarked) [4-MOMMP, N-(6-methoxy-2-methylpyridin-3-yl)-4-methyloctanamide]
Selectivity of hCE1 over FAAH (turnover) [1]: 10 fold | Hydrolysis Specific Activity [2]: 5.5 ± 0.4 pmol/min/µg
